# Screens: PubChem BioAssay, several laboratories
# A selection: hits, their analogues and other compounds. The true share with any hit is near 1.4%.
# Vif imaging – HIV Vif inhibition | inhibition, % at 7.49 µM | 0.35% of 340,000 active | HEK293T cells, Vif self-association by quenched fluorescence, imaging, 24 h | AID 602346; in the data active means inhibition above about 50%, passing the limit was not always enough; inconclusive means no clear call, values can overlap the other calls; inactive means below about 31%
# PKA-R2B activ – activators of human PKA-R2B complex | PKA-R2B holoenzyme dissociation, Cy5-IP20 fluorescence polarization; R2B truncated from residue 108, S112A mutant; 0% DMSO only, 100% 113 µM cGMP | activation, % at 11.4 µM | 0.079% of 340,000 active | AID 504700;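 active means activation above a cutoff set at the mean over all compounds plus 3 SD, cut at about 18% in these data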;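 further: higher means more holoenzyme dissociation and a rise in polarization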
# Target sequence (P31323 whole entry, looked up, other chains not shown, the tested form may be a part): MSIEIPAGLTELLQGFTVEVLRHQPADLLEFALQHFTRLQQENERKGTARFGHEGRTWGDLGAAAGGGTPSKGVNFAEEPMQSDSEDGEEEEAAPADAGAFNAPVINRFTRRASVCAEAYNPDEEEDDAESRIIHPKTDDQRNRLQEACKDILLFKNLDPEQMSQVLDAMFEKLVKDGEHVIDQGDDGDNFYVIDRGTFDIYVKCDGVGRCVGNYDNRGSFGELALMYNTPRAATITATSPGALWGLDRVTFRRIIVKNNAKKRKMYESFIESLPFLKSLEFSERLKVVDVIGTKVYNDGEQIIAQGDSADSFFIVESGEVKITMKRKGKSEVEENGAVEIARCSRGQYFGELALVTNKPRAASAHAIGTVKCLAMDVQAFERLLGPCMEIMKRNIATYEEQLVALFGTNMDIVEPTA
# SR-BI uptake up – activators of SR-BI mediated HDL lipid uptake. CHO ldlA[mSR-BI] cells, DiI-HDL uptake fluorescence, 3 h; 100 = double the neutral-control signal. activation, % at 12.5 µM. 0.096% of 320,000 active;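 active means mean replicate activation of at least 60% and every replicate at or above 60%; inconclusive means mean or all-replicate condition met, but not both; inactive means mean below 60% and not all replicates reaching 60%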;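 further: 0% = median plate neutral-control signal and 100% = twice that signal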
#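 System: CHO ldlA[mSR-BI] cells / Medium: HEPES-buffered (25 mM, pH 7.4) F12 plus 0.5% BSA / Probe or stimulus: labelled HDL, 10 µg/mL / Doses: single compound concentration, delivered by pin transfer / Schedule: 3 h, 37 °C / Measured by: DiI fluorescence, bottom read / Measure: cell-associated DiI fluorescence as measure of HDL uptake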
# SR-BI HDL uptake – inhibitors of mouse SR-BI mediated HDL lipid uptake; Q61009; ldlA[mSR-BI] CHO cells, DiI-HDL uptake fluorescence, 3 h; inhibition, % at 12.5 µM; 0.96% of 320,000 active;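 active means mean replicate inhibition of at least 70% and a set share of replicates each scoring 70 or more; inconclusive means meets just one of the two criteria; inactive means fails both criteria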;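 further: 0% = median of neutral control wells and 100% = median of positive control wells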
# PKA-R1A act – activators of PKA-R1A complex | P00514+P68181 | PKA-R1A dissociation, Cy5-IP20 fluorescence polarization; scaled: DMSO 0%, 113 µM cGMP 100% | activation, % at 11.4 µM | 0.083% of 340,000 active;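 active means percent activation above the mean of all tested compounds plus 3 SD, cut at about 19% in these data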;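 further: higher means more PKAc released from R1A so a rise in polarization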
# An asterisk follows results filed as active; ? = inconclusive; . = no result shown.
SMILES,Vif imaging,PKA-R2B activ,SR-BI uptake up,SR-BI HDL uptake,PKA-R1A act
OC(c1ccccc1)c1nc(-c2ccc(F)c(Cl)c2)cs1 (centres undefined),-7.2,.,.,.,.
CN(C(=O)COC(=O)c1ccccc1Nc1ccccc1)c1c(N)n(Cc2ccccc2)c(=O)[nH]c1=O,-0.5,-8.8,-72.3,72.3*,-4.7
CC(=O)Oc1ccc(C(=O)Nc2ccccc2C(=O)NCC(C)C)cc1,-1.8,3.4,-74.2,74.2*,2.1
C/C(=N\Nc1cc(C)nc(-c2ccccc2O)n1)c1ccccc1,5.6,0.4,-55.3,55.3,4.9
NC(=S)N/N=C1\CCSc2ccc(Cl)cc21,.,.,-81.2,81.2*,.
CCOC(=O)C1CCCN(C(=O)c2cc(-c3ccncc3)nc3ccccc23)C1 (centres undefined),-11.9,0.5,17.3,-17.3,0.4
CC(C)Oc1ccc(C(=O)Nc2ccc(NC(=O)c3ccco3)c(Cl)c2)cc1,-12.4,-3.4,.,78.7*,-8.6
COc1ccc(-c2ccc(CN3C(C(C)C)C(=O)N(Cc4cn(CC5CCCCC5)nn4)CCS3(=O)=O)cc2)cc1 (centres undefined),-0.3,0.3,.,.,-2.1
COc1ccc(NC(=O)Cc2nnc(SCC(=O)NC3=NCCS3)n2C)cc1,9.9,-2.7,.,.,-9.4
COc1ccc2cc(-c3ccccc3)ncc2c1,-5.8,-7.6,33.3,-33.2,0.8
O=C(Nc1ccc2c(c1)OCO2)c1ccc2c(c1)S(=O)(=O)c1ccccc1C2=O,9.6,-0.4,-8.2,8.2,2.0
O=C(COC(=O)/C=C/c1ccccc1)NC1CCS(=O)(=O)C1 (centres undefined),22.6,5.7,11.1,-11.1,9.4
O=C(CSc1ncccn1)NC(=O)Nc1ccc2c(c1)OCCO2,60.2*,4.5,-3.4,3.4,5.3
CCOC(=O)N1CCN(C(=S)NC(=O)c2ccc(Br)cc2)CC1,-2.7,0.4,2.0,-2.0,-1.3
Cc1ccc(C(=O)Nc2nc3ccc(S(C)(=O)=O)cc3s2)s1,5.4,-3.2,-24.4,24.4,-3.0
COc1ccc(CCNC(=O)c2ccc(CNS(=O)(=O)c3cccc(Cl)c3)cc2)cc1OC,-3.5,-11.1,-80.8,80.8*,-2.2
O=C(CCCOc1ccc(Br)cc1)NCCc1ccc(OC(F)F)cc1,7.4,-1.3,0.3,-0.3,-0.9
CCCc1c(C(=O)N/N=C/c2c[nH]c3ccccc23)nnn1-c1nonc1N,0.2,-0.3,.,.,9.6
O=C(Nc1cccnc1)c1cc(-c2ccc(Br)cc2)nc2ccccc12,9.3,0.8,-86.8,86.8*,-0.8
Cc1nnc(NC(=O)Cn2nc(C)c3ccccc3c2=O)s1,70.2*,2.1,10.6,-10.6,-1.6
O=C1[C@@H]2Cc3c([nH]c4ccccc34)C(c3ccccc3)N2C(=O)CN1CCO (some centres undefined),-3.8,3.1,-27.7,27.7,-5.1
CCCNC(=O)C1(C)CCN(C(=O)c2ccc3c(c2)CCO3)C1 (centres undefined),12.2,.,.,.,.
Cc1ccc(C(=O)N/N=C\c2ccc(OC(=O)c3cccs3)cc2)cn1,3.3,-11.4,-5.5,5.5,2.6
C#CCOc1ccc(/C=N/O)cc1Cl,0.3,-2.1,84.2*,-84.2,-7.6
O=C(N/N=C/c1ccc(OC(F)F)cc1)c1ccc(CSc2nc3ccccc3[nH]2)cc1,-6.2,3.9,-81.7,81.7*,-3.8
SMILES,Vif imaging,PKA-R2B activ,SR-BI uptake up,SR-BI HDL uptake,PKA-R1A act
COc1ccc(/C=N/Nc2nc(-c3cccc(S(=O)(=O)N4CCCC4)c3)cs2)c(OC)c1,-6.5,1.3,-83.5,83.5*,-13.1
CCOC(=O)c1cc2occc2n1CC(=O)N1CCOCC1,59.7*,-6.1,-9.0,9.0,-7.8
O=C(COc1ccc(/C=N/NS(=O)(=O)c2ccccc2)cc1)Nc1cccc(Cl)c1,-6.5,-4.9,-74.6,74.7*,-7.4
NC(Cc1ccc(F)cc1)c1csc(NC(=O)NC(c2ccccc2)c2ccccc2)n1 (centres undefined),-4.1,.,.,.,.
Cc1nc(C(=O)NC2CC2)sc1C1(C)CC(c2ccccc2)=NO1 (centres undefined),-0.2,-20.3,-30.7,30.7,-3.4
Cc1ccc(S(=O)(=O)N(C)c2ccc(OCC(=O)Nc3cccc(-n4cnnn4)c3C)cc2)cc1,2.0,-0.4,-84.2,84.2*,-7.3
CCOC(=O)C1(Cc2cccc(F)c2)CCN(Cc2nc(CC)[nH]c2C)CC1,85.1*,0.3,-3.0,3.0,3.3
Cc1c(C)n(C)c2ccc(C(=O)Nc3cccc4ccccc34)cc12,-7.8,-19.7,-81.4,81.4*,-5.9
O=C1C=CC2(C=C1)O[C@H](Cc1ccccc1)[C@@H](Cc1ccccc1)O2,-8.1,-6.3,-10.2,10.2,2.4
COc1c2ccoc2nc2c(OC)c(OC[C@@H](O)C(C)(C)O)ccc12,56.8*,-2.0,-12.0,12.0,-8.5
Oc1ccccc1C1SC(c2ccccc2O)SC(c2ccccc2O)S1 (centres undefined),59.5*,9.7,-1.0,1.0,3.0
CCOc1ccccc1/C=N/NC(=O)c1cccc(Cl)c1,3.4,-6.5,-86.1,86.1*,-3.8
O=C(Nc1ccccc1)N1CCC(C(=O)N2CCN(c3ccccc3F)CC2)CC1,4.1,-2.9,-79.9,79.8*,-2.0
CCOc1cccc(/C=N/NC(=S)Nc2ccccc2[N+](=O)[O-])c1O,2.7,3.6,-128.3,128.3*,-0.2
CC1(C)c2[nH]c3ccccc3c2C[C@@H]2C(=O)N(Cc3ccccc3Cl)C(=O)N21,4.2,8.9,-20.5,20.4,8.1
Cc1ccc(C(=O)NNC(=O)c2ccc3ccccc3c2O)cc1,1.1,-5.7,-111.1,111.1*,-1.6
COc1ccccc1Nc1ccc(Nc2ccccc2OC)nn1,8.6,-1.6,-80.7,80.7*,-4.1
O=C(CN(Cc1ccccc1)C(=O)c1cccc([N+](=O)[O-])c1)Nc1c(Cl)cc(Cl)cc1Cl,-9.8,5.0,-2.9,2.9,4.7
Cc1cccc(NC(=O)CSc2nnc(CNC(=O)c3ccc(S(=O)(=O)N(C)C)cc3)n2-c2cccc(C)c2)c1,1.2,-2.0,-84.8,84.8*,-20.9
COc1ccc2cc(-c3cc(C(=O)OCC(=O)NC4CCS(=O)(=O)C4)c4ccccc4n3)ccc2c1 (centres undefined),51.8*,-15.6,-8.9,8.9,-6.1
COc1ccc(/C=N/N(C)C2=NS(=O)(=O)c3ccccc32)cc1,5.7,-4.7,-4.9,4.9,-8.9
OCCCNc1cc(-c2ccnc(Nc3cccc(Cl)c3)n2)ccn1,-11.8,-10.4,-81.6,81.6*,7.9
Cc1[nH]c2ccccc2c1/C=N/Nc1ccc([N+](=O)[O-])cc1S(=O)(=O)Nc1ccc(Cl)cc1,0.5,-12.0,-83.0,83.0*,-9.0
Oc1ccc(F)cc1-c1cc(-c2ccc3c(c2)OCCO3)n[nH]1,-2.4,-13.8,-78.6,78.6*,5.3
